Experimental data published in publication PMC9435035 (ACS Omega, 2022).

Experiments:
[1] = test system: overnight fasted normal rats; test: oral glucose tolerance test; type: in vivo, Wistar albino rats; settings: OGTT, glucose 3 g/kg oral
[2] = test system: Balb/C mice; test: acute toxicity study in mice; type: in vivo; settings: for mortality: maximum oral dose of 2000 mg/kg (b.w.); for toxic effects (diarrhea, convulsions, lethargy, sleeping, salivation, tremor): oral up to 2000 mg/kg, observed daily for 2 weeks
Method in brief: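 Two-phase modified Lorke protocol in Balb/C mice (20–25 g), four per group. Phase 1: control given Tween-80 (2%); other groups received oral test compound at 100, 500 or 1000 mg/kg. Phase 2: oral doses of 1250, 1500 and 2000 mg/kg. Animals observed for the first 24 h, then daily for 2 weeks for diarrhea, convulsions, lethargy, sleeping, salivation and tremors, with mortality monitored.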

[3] = test system: streptozotocin-induced diabetic Wistar rats; test: antidiabetic activity: blood glucose in STZ-induced diabetes; type: in vivo, Wistar albino rats
Method in brief: (§1)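 Male Wistar albino rats (170–200 g, 8–10 weeks), fasted overnight, given STZ 50 mg/kg i.p. in 0.1 M citrate buffer, then 10% glucose for 3 days. Tail-vein glucose by glucometer at 72 h; >250 mg/dL counted as diabetic. Body weight and blood glucose on days 1, 7, 14, 21 and 28. Means ± SEM, one-way ANOVA with Dunnett's test.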

[4] = body weight of STZ-induced diabetic rats; type: in vivo, Wistar albino rats; settings: for body weight, day 1: day 1, in g (unit assumed); for body weight, day 7: day 7, in g (unit assumed); for body weight, day 14: day 14, in g (unit assumed); for body weight, day 21: day 21, in g (unit assumed); for body weight, day 28: day 28, in g (unit assumed)
Method in brief: as §1

[5] = target: α-glucosidase (Saccharomyces cerevisiae, UniProt P53341); test: α-glucosidase inhibitory activity; type: biochemical; settings: read-out: glucosidase inhibition IC50 ± SEM; mean ± SEM
[6] = test system: streptozotocin-induced diabetic Wistar rats; test: serum profile; type: in vivo, Wistar albino rats; settings: STZ-diabetic rats; for (ALP) IU / (SGOT) IU / (SGPT) IU: serum
Method in brief: (§2)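 STZ-diabetic Wistar rats (n = 8 per group) received test compound at 10 or 20 mg/kg p.o., or glibenclamide 500 μg/kg p.o., once daily for 28 days; controls received vehicle. On day 28, rats were anesthetised with pentobarbital sodium (35 mg/kg) and blood was drawn by cardiac puncture. Serum ALP, SGPT, SGOT, LDL, HDL, TG, total cholesterol, creatinine and insulin were measured. Means ± SEM, one-way ANOVA with Dunnett's test.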

[7] = test system: streptozotocin-induced diabetic Wistar rats; test: lipid profile in streptozotocin-induced diabetes; type: in vivo, Wistar albino rats; settings: STZ-diabetic rats
Method in brief: as §2

[8] = 10 mg/kg p.o. once daily, day 28, 10 mg/kg
[9] = 20 mg/kg p.o. once daily, day 28, 20 mg/kg

Chain of α-glucosidase (P53341 whole entry): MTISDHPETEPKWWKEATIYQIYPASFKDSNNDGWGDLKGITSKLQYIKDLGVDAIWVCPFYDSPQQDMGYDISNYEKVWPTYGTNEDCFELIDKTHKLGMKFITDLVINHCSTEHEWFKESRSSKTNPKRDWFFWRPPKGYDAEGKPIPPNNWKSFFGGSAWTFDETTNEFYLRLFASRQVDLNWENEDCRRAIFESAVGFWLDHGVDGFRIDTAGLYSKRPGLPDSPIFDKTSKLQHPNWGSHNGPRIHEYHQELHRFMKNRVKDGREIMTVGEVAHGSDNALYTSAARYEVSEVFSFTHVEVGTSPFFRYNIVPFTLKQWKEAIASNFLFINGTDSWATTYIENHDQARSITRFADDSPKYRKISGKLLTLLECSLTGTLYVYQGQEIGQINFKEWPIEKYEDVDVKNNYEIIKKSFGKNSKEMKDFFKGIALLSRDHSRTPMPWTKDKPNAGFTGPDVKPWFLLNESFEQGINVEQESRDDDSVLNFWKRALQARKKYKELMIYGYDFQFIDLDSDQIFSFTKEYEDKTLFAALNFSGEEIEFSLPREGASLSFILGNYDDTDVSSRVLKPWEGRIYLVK

## 2-(4-(Benzyloxy)-3-methoxyphenyl)-4-(p-tolyl)-2,3-dihydrobenzo[b][1,5]thiazepine [12B]
[1]; dose 10 mg/kg
  blood glucose level, 0 min: 101.67 ± 4.55 mg/dL
  blood glucose level, 30 min: 121.63 ± 4.56 mg/dL
  blood glucose level, 60 min: 122.02 ± 4.66 mg/dL
  blood glucose level, 90 min: 115.31 ± 4.61 mg/dL
  blood glucose level, 120 min: 114.19 ± 4.61 mg/dL
[1]; dose 20 mg/kg
  blood glucose level, 0 min: 105.59 ± 4.61 mg/dL
  blood glucose level, 30 min: 117.38 ± 4.01 mg/dL
  blood glucose level, 60 min: 117.61 ± 4.60 mg/dL
  blood glucose level, 90 min: 110.71 ± 4.91 mg/dL
  blood glucose level, 120 min: 111.21 ± 4.31 mg/dL
[2]
  mortality: no mortality
  toxic effects (diarrhea, convulsions, lethargy, sleeping, salivation, tremor): no toxic effects
[3]; 10 mg/kg p.o. once daily
  blood glucose level, day 1: 371.67 ± 4.66 mg/dL
  blood glucose level, day 7: 301.41 ± 4.56 mg/dL
  blood glucose level, day 14: 209.60 ± 4.22 mg/dL
  blood glucose level, day 21: 152.56 ± 4.71 mg/dL
[3]; [8]
  blood glucose level, day 28: 138.92 ± 4.67 mg/dL
[3]; 20 mg/kg p.o. once daily
  blood glucose level, day 1: 369.56 ± 4.56 mg/dL
  blood glucose level, day 7: 237.11 ± 4.39 mg/dL
  blood glucose level, day 14: 167.49 ± 5.02 mg/dL
  blood glucose level, day 21: 131.69 ± 4.77 mg/dL
[3]; [9]
  blood glucose level, day 28: 114.74 ± 5.09 mg/dL
[4]; 10 mg/kg
  body weight, day 1: 187.5 ± 4.39
  body weight, day 7: 185.1 ± 4.71
  body weight, day 14: 184.5 ± 4.06
  body weight, day 21: 187.0 ± 4.39
  body weight, day 28: 173.9 ± 4.28
[4]; 20 mg/kg
  body weight, day 1: 189.7 ± 4.08
  body weight, day 7: 184.7 ± 4.66
  body weight, day 14: 187.1 ± 4.11
  body weight, day 21: 189.3 ± 4.60
  body weight, day 28: 175.3 ± 5.01
[5]
  IC50: 3.79 ± 0.22 µM
[6]; 10 mg/kg for 28 days
  insulin level: 0.651 ± 0.34 ng/mL
  serum creatinine: 0.90 ± 0.30 mg/dL
  (ALP) IU: 215.19 ± 4.10 IU
  (SGOT) IU: 26.01 ± 2.01 IU
  (SGPT) IU: 26.53 ± 2.38 IU
[6]; 20 mg/kg for 28 days
  insulin level: 0.660 ± 0.30 ng/mL
  serum creatinine: 0.80 ± 0.38 mg/dL
  (ALP) IU: 205.93 ± 4.67 IU
  (SGOT) IU: 22.91 ± 2.87 IU
  (SGPT) IU: 23.35 ± 2.54 IU
[7]; 10 mg/kg for 28 days
  HDL: 45.91 ± 2.70 mg/dL
  TG: 149.81 ± 4.60 mg/dL
[7]; 10 mg/kg for 28 days, 10 mg/kg
  LDL: 134.89 ± 4.33 mg/dL
  total CH: 152.11 ± 4.11 mg/dL
[7]; 20 mg/kg for 28 days
  HDL: 53.24 ± 2.08 mg/dL
  TG: 117.97 ± 4.01 mg/dL
[7]; 20 mg/kg for 28 days, 20 mg/kg
  LDL: 113.71 ± 4.16 mg/dL
  total CH: 136.03 ± 4.39 mg/dL

## 2-(4-Fluorophenyl)-4-(p-tolyl)-2,3-dihydrobenzo[b][1,5]thiazepine [13B]
[1]; dose 10 mg/kg
  blood glucose level, 0 min: 104.80 ± 4.97 mg/dL
  blood glucose level, 30 min: 120.04 ± 5.04 mg/dL
  blood glucose level, 60 min: 118.31 ± 4.65 mg/dL
  blood glucose level, 90 min: 109.81 ± 4.56 mg/dL
  blood glucose level, 120 min: 113.93 ± 4.67 mg/dL
[1]; dose 20 mg/kg
  blood glucose level, 0 min: 103.79 ± 5.12 mg/dL
  blood glucose level, 30 min: 116.81 ± 4.31 mg/dL
  blood glucose level, 60 min: 114.98 ± 4.34 mg/dL
  blood glucose level, 90 min: 110.21 ± 3.91 mg/dL
  blood glucose level, 120 min: 110.04 ± 4.81 mg/dL
[2]
  mortality: no mortality
  toxic effects (diarrhea, convulsions, lethargy, sleeping, salivation, tremor): no toxic effects
[3]; 10 mg/kg p.o. once daily
  blood glucose level, day 1: 370.81 ± 4.79 mg/dL
  blood glucose level, day 7: 289.89 ± 4.33 mg/dL
  blood glucose level, day 14: 200.33 ± 4.57 mg/dL
  blood glucose level, day 21: 149.30 ± 4.56 mg/dL
[3]; [8]
  blood glucose level, day 28: 132.98 ± 4.33 mg/dL
[3]; 20 mg/kg p.o. once daily
  blood glucose level, day 1: 375.31 ± 5.01 mg/dL
  blood glucose level, day 7: 230.71 ± 4.88 mg/dL
  blood glucose level, day 14: 163.68 ± 4.37 mg/dL
  blood glucose level, day 21: 120.72 ± 4.11 mg/dL
[3]; [9]
  blood glucose level, day 28: 108.42 ± 3.98 mg/dL
[4]; 10 mg/kg
  body weight, day 1: 186.6 ± 4.70
  body weight, day 7: 183.4 ± 4.15
  body weight, day 14: 186.3 ± 4.22
  body weight, day 21: 180.1 ± 4.12
  body weight, day 28: 177.3 ± 4.40
[4]; 20 mg/kg
  body weight, day 1: 193.6 ± 4.21
  body weight, day 7: 187.2 ± 4.81
  body weight, day 14: 191.1 ± 4.14
  body weight, day 21: 187.8 ± 3.99
  body weight, day 28: 185.7 ± 4.79
[5]
  IC50: 3.28 ± 0.19 µM
[6]; 10 mg/kg for 28 days
  insulin level: 0.696 ± 0.29 ng/mL
  serum creatinine: 0.76 ± 0.39 mg/dL
  (ALP) IU: 208.96 ± 4.22 IU
  (SGOT) IU: 25.41 ± 2.18 IU
  (SGPT) IU: 24.76 ± 2.81 IU
[6]; 20 mg/kg for 28 days
  insulin level: 0.705 ± 0.31 ng/mL
  serum creatinine: 0.70 ± 0.33 mg/dL
  (ALP) IU: 201.80 ± 4.71 IU
  (SGOT) IU: 22.09 ± 2.21 IU
  (SGPT) IU: 22.03 ± 2.78 IU
[7]; 10 mg/kg for 28 days
  HDL: 46.29 ± 2.01 mg/dL
  LDL: 127.81 ± 4.39 mg/dL
  TG: 142.93 ± 4.21 mg/dL
  total CH: 148.67 ± 4.11 mg/dL
[7]; 20 mg/kg for 28 days
  HDL: 56.08 ± 2.63 mg/dL
  LDL: 108.91 ± 4.11 mg/dL
  TG: 114.81 ± 4.41 mg/dL
  total CH: 134.21 ± 4.77 mg/dL

## N,N-Dimethyl-4-(4-(p-tolyl)-2,3-dihydrobenzo[b][1,5]thiazepin-2-yl)aniline [14B]
[1]; dose 10 mg/kg
  blood glucose level, 0 min: 104.21 ± 4.67 mg/dL
  blood glucose level, 30 min: 124.02 ± 4.01 mg/dL
  blood glucose level, 60 min: 119.33 ± 4.63 mg/dL
  blood glucose level, 90 min: 114.98 ± 4.03 mg/dL
  blood glucose level, 120 min: 116.49 ± 4.71 mg/dL
[1]; dose 20 mg/kg
  blood glucose level, 0 min: 103.87 ± 4.18 mg/dL
  blood glucose level, 30 min: 119.61 ± 4.55 mg/dL
  blood glucose level, 60 min: 116.20 ± 4.78 mg/dL
  blood glucose level, 90 min: 112.69 ± 4.11 mg/dL
  blood glucose level, 120 min: 111.61 ± 4.97 mg/dL
[2]
  mortality: no mortality
  toxic effects (diarrhea, convulsions, lethargy, sleeping, salivation, tremor): no toxic effects
[3]; 10 mg/kg p.o. once daily
  blood glucose level, day 1: 369.82 ± 4.12 mg/dL
  blood glucose level, day 7: 294.04 ± 4.67 mg/dL
  blood glucose level, day 14: 196.39 ± 4.12 mg/dL
  blood glucose level, day 21: 151.11 ± 4.39 mg/dL
[3]; [8]
  blood glucose level, day 28: 134.20 ± 4.21 mg/dL
[3]; 20 mg/kg p.o. once daily
  blood glucose level, day 1: 370.33 ± 3.98 mg/dL
  blood glucose level, day 7: 231.69 ± 5.20 mg/dL
  blood glucose level, day 14: 158.26 ± 4.67 mg/dL
  blood glucose level, day 21: 127.21 ± 4.81 mg/dL
[3]; [9]
  blood glucose level, day 28: 109.71 ± 4.23 mg/dL
[4]; 10 mg/kg
  body weight, day 1: 188.5 ± 4.07
  body weight, day 7: 186.8 ± 4.39
  body weight, day 14: 187.1 ± 4.33
  body weight, day 21: 181.6 ± 4.21
  body weight, day 28: 179.3 ± 4.41
[4]; 20 mg/kg
  body weight, day 1: 189.1 ± 4.19
  body weight, day 7: 188.5 ± 4.21
  body weight, day 14: 189.2 ± 4.66
  body weight, day 21: 183.4 ± 4.18
  body weight, day 28: 182.5 ± 4.58
[5]
  IC50: 3.34 ± 0.27 µM
[6]; 10 mg/kg for 28 days
  insulin level: 0.690 ± 0.27 ng/mL
  serum creatinine: 0.75 ± 0.36 mg/dL
  (ALP) IU: 210.98 ± 4.39 IU
  (SGOT) IU: 25.56 ± 2.18 IU
  (SGPT) IU: 25.08 ± 2.78 IU
[6]; 20 mg/kg for 28 days
  insulin level: 0.697 ± 0.34 ng/mL
  serum creatinine: 0.72 ± 0.30 mg/dL
  (ALP) IU: 203.51 ± 4.34 IU
  (SGOT) IU: 22.20 ± 2.21 IU
  (SGPT) IU: 22.82 ± 2.91 IU
[7]; 10 mg/kg for 28 days
  HDL: 45.25 ± 2.15 mg/dL
  LDL: 129.08 ± 4.06 mg/dL
  TG: 144.11 ± 4.39 mg/dL
[7]; 10 mg/kg for 28 days, 10 mg/kg
  total CH: 149.08 ± 4.12 mg/dL
[7]; 20 mg/kg for 28 days
  HDL: 55.21 ± 2.66 mg/dL
  LDL: 110.41 ± 3.90 mg/dL
  TG: 115.24 ± 4.13 mg/dL
[7]; 20 mg/kg for 28 days, 20 mg/kg
  total CH: 135.11 ± 4.02 mg/dL
